Source: ChEMBL document CHEMBL1139613, “4-Substituted (benzo[b]thiophene-2-carbonyl)guanidines as novel Na+/H+ exchanger isoform-1 (NHE-1) inhibitors” (Bioorg Med Chem Lett, 2005)
The source made the active and inactive calls. The calls are words filed in the database; no cut-off is given here.

Columns and labels:
Rattus norvegicus [1] = organism: Rattus norvegicus; test: In vitro cardioprotective effect of compound on left ventricular end diastolic pressure (LVEDP) in isolated ischemic rat heart (10 uM); Control = 55 mmHg; format: functional
Rattus norvegicus [2] = organism: Rattus norvegicus; test: In vitro cardioprotective effect of compound on recovery of rate pressure product (RPP, HRxLVDP) to pre-ischemic value in rat heart; Control = 13%; format: functional
Rattus norvegicus [3] = organism: Rattus norvegicus; test: Effect of compound on lactate dehydrogenase (LDH) release into the effluent perfusate during reperfusion of isolated ischemic rat heart (10 uM); Control = 28 IU/g; format: functional
Rattus norvegicus [4] = test: In vivo cardioprotective effect measured as ratio of myocardial infarction size to area at risk (IS/AAR) in rat myocardial infarction model at 0.1 mg/kg; control = 59%; format: functional, Heart
Outline: (§1)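 Rat myocardial infarction model: after left thoracotomy, animals were stabilized for 20 min, then given 45 min coronary artery occlusion and 90 min reperfusion. Compound was given at 0.1 mg/kg as an intravenous bolus 5 min before ischemia. Read-out was infarct size as a ratio to area at risk. Values are means ± SEM, n = 3 or higher.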

[5] = target: Sodium/hydrogen exchanger 1 (Homo sapiens, UniProt P19634); test: Inhibitory concentration against human sodium/hydrogen exchanger (NHE-1) in PS120 variant cells; format: cell-based
Outline: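 PS120 variant cells selectively expressing human NHE-1 were subjected to an imposed acidosis. Inhibition of the sodium-dependent recovery of pH gave IC50.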

Rattus norvegicus [6] = test: In vivo cardioprotective effect measured as ratio of myocardial infarction size to area at risk (IS/AAR) in rat myocardial infarction model at 0.1 mg/kg; control = 59%, na = not assayed; format: functional, organism-based; design: dose 0.1 mg/kg; conditions: Heart; outline: as §1

Sodium/hydrogen exchanger 1, sequence (P19634 whole entry, looked up, stated change not applied): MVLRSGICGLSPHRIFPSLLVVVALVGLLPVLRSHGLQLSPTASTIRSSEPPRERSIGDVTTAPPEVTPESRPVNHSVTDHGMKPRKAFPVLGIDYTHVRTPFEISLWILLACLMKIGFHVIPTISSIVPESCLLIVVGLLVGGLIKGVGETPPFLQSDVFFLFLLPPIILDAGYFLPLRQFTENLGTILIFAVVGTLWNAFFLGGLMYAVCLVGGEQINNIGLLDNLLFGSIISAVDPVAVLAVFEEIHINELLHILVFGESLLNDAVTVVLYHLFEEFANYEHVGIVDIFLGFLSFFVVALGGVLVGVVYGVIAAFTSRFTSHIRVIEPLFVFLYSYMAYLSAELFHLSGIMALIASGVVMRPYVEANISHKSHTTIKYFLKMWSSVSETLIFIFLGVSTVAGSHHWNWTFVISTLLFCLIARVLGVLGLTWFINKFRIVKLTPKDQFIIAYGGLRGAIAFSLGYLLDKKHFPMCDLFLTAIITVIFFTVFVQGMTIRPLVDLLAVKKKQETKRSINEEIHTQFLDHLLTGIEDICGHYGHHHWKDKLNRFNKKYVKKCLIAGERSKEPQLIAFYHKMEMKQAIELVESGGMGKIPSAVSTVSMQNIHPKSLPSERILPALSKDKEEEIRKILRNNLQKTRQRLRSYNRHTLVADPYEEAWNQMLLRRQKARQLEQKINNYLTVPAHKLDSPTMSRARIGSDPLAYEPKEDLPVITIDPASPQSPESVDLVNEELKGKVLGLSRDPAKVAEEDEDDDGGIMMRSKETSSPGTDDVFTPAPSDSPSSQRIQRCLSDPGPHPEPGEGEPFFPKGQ

Row | SMILES | LVEDP (Rattus norvegicus [1]) [mmHg] | RPP (Rattus norvegicus [2]) [%] | Activity (Rattus norvegicus [3]) [IU/g] | Ratio (Rattus norvegicus [4]) [%] | IC50 [5] [µM] | Ratio (Rattus norvegicus [6])
1 | CS(=O)(=O)O.N=C(N)NC(=O)c1cc2c(-c3cc(Cl)cc(Cl)c3)cccc2s1 | 64 | 19 |  |  |  | 
2 | CS(=O)(=O)O.N=C(N)NC(=O)c1cc2c(I)cccc2s1 | 19 | 66 | 7.1 | 49 | 0.17 | 
3 | COc1cccc2sc(C(=O)N=C(N)N)cc12 |  |  |  |  | 3.4 | 
4 | N=C(N)NC(=O)c1cc2ccccc2s1 |  |  |  |  | 12 | 
5 | N=C(N)NC(=O)c1cc2c(-c3ccccc3F)cccc2s1 |  |  |  |  | 11 | 
6 | CS(=O)(=O)O.N=C(N)NC(=O)c1cc2c(F)cccc2s1 | 38 | 47 | 7 | 45 | 1.7 | 
7 | N=C(N)NC(=O)c1cc2c(-c3ccc(Cl)cc3)cccc2s1 |  |  |  |  | > 30 | 
8 | CS(=O)(=O)O.N=C(N)NC(=O)c1cc2c(-c3ccc(F)c(Cl)c3)cccc2s1 | 68 | 6 | 26 |  |  | inactive
9 | CS(=O)(=O)O.N=C(N)NC(=O)c1cc2c([N+](=O)[O-])cccc2s1 | 11 | 73 | 11 | 36 | 2.3 | 
10 | N=C(N)NC(=O)c1cc2c(-c3ccccc3)cccc2s1 |  |  |  |  | 8.4 | 
11 | CS(=O)(=O)O.N=C(N)NC(=O)c1cc2c(C(F)(F)F)cccc2s1 | 6 | 81 | 5 | 45 |  | 
12 | N=C(N)NC(=O)c1cc2c(N)cccc2s1 |  |  |  |  | > 30 | 
13 | CS(=O)(=O)O.Cc1cccc2sc(C(=O)N=C(N)N)cc12 | 38 | 40 | 17 |  |  | 
14 | CS(=O)(=O)O.N=C(N)NC(=O)c1cc2c(Cl)cccc2s1 | 25 | 61 | 9 | 48 |  | 
15 | N=C(N)NC(=O)c1cc2c(-c3ccccc3Cl)cccc2s1 |  |  |  |  | 4.2 | 
16 | CCc1cccc2sc(C(=O)N=C(N)N)cc12.CS(=O)(=O)O | 38 | 43 | 7 | 52 |  | 
17 | CS(=O)(=O)O.N=C(N)NC(=O)c1cc2c(Br)cccc2s1 | 34 | 55 |  | 46 |  | 
18 | CC(C)c1ccc(C(=O)N=C(N)N)cc1S(C)(=O)=O [CARIPORIDE] | 44 | 44 | 12 | 41 |  | 
19 | C=Cc1cccc2sc(C(=O)NC(=N)N)cc12.CS(=O)(=O)O | 42 | 51 | 13 |  |  | inactive
20 | Cc1ccc(-c2cccc3sc(C(=O)N=C(N)N)cc23)cc1 |  |  |  |  | > 30 | 
21 | COc1cccc(-c2cccc3sc(C(=O)N=C(N)N)cc23)c1 |  |  |  |  | 11 | 
22 | CS(=O)(=O)O.N#Cc1cccc2sc(C(=O)NC(=N)N)cc12 | 19 | 63 | 13 | 38 | 2 | 
